In paper PMC4690987 (Journal of Medicinal Chemistry, 2015):
One block for each molecule: values may come before it.

Tests used:
HIV-1 NL4-3 = experiment: HIV-1 entry assay; type: cell-based; conditions: TZM-bl cells, virus production at 31 h pi; 2 50–100 nM, AZT 0.5 μg/mL, DS 100 μg/mL
Procedure, shortened: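 TZM-bl cells (HeLa stably expressing CD4, CCR5 and HIV-1 LTR-driven luciferase) were grown in DMEM/10% FBS. Cells were seeded at 1 × 10^4 per well and allowed to adhere overnight, then infected with HIV-1 NL4-3 at MOI 0.5 and kept at 37 °C. Test compound or reference agents were added at 0, 1 or 2 h pi. At 31 h cells were PBS-washed and virus production was read as LTR-luciferase RLU.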

TZM-bl cells = conditions: values previously reported ref 27; cited from earlier work
HIV-1 NL4-3 strain [1] = conditions: previous work ref 27, 30; cited from earlier work
HIV-1 NL4-3 strain [2] = experiment: Antiviral assay in HIV-1 infected TZM-bl cells; type: cell-based; conditions: for SI HIV-1 strain NL4-3: CC50 value/IC50 value; for IC50: read-out: IC50 HIV-1 strain NL4-3, MOI 0.5, 48 h, LTR-luciferase signal
Procedure, shortened: (§1)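 TZM-bl cells (HeLa expressing CD4 and CCR5, with LTR-driven luciferase and β-galactosidase) were seeded at 1 ×10^4 cells/well in DMEM/10% FBS and left to adhere overnight. Cells were infected with HIV-1 NL4-3 or BaL at MOI 0.5, treated with serial dilutions of test compound, and incubated at 37 °C for 48 h. IC50 was taken as 50% inhibition of LTR-luciferase signal. CC50 came from parallel MTT on mock-infected cells. SI = CC50/IC50.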

HIV-1 LTR promoter = experiment: LTR-EGFP reporter assay in HeLa-Tat-III/LTR/d1EGFP cells; type: cell-based; conditions: noncytotoxic concentrations of 2 (62.5–250 nM), 48 h, FACS
[3] = tested on: M4 + 5 mutant LTR promoter (non-G4-forming); experiment: Luciferase reporter assay in 293T cells; type: cell-based, HIV-1; conditions: increasing amounts of 2, 24 h
Procedure, shortened: (§2)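 HEK293T cells, 9 ×10^4 per well, transfected 24 h after seeding with 100 ng of a promoterless Luc2 vector carrying the wt or M4+5 (G4-abolishing double point mutant) HIV-1 LTR. Test compound added 1 h after transfection at various concentrations for 24 h. Luciferase activity measured. Cells lysed in RIPA, and signals normalized to total protein (BCA).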

LTR-IV G4 [4] = experiment: Circular dichroism; type: binding, HIV-1; conditions: 4:1 c-exNDI:DNA ratio, label-free oligonucleotide
Procedure, shortened: (§3)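 Unlabelled oligonucleotide, final 4 μM, in 10 mM lithium cacodylate pH 7.4 with 100 mM KCl, annealed at 95 °C for 5 min, then cooled gradually to room temperature. Test compound added to a final 16 μM. CD spectra taken at 230–320 nm (5 mm cell, average of 2 scans, buffer-corrected) while heating 20–95 °C at 5 °C/min. Tm calculated by van't Hoff two-state fit.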

LTR-IV G4 [5] = experiment: ESI-MS competition assay; type: binding, HIV-1; conditions: 2-fold molar excess of compound
Procedure, shortened: (§4)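 G4 oligonucleotides heat-denatured and folded overnight at room temperature in 10 mM KCl, 150 mM trimethylammonium acetate pH 6.8. Equimolar pairs of G4s incubated overnight at 4 °C with 2-fold excess test compound, then injected via HPLC into ESI-MS. Binding affinity = bound/(free + bound) ×100, from reconstructed-ion chromatogram areas. Bound includes one or two ligands; free includes K+ adducts.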

LTR-III G4 [6] = experiment: Circular dichroism; type: binding, HIV-1; conditions: 4:1 c-exNDI:DNA ratio, label-free oligonucleotide
Procedure, shortened: as §3

LTR-III G4 [7] = experiment: ESI-MS competition assay; type: binding, HIV-1; conditions: 2-fold molar excess of compound
Procedure, shortened: as §4

Cytotoxicity assay = type: cell-based; conditions: human, uninfected (mock-infected) TZM-bl cells
Procedure, shortened: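 Run in parallel with the antiviral assay, under the same conditions but on uninfected TZM-bl cells (1 ×10^4 cells/well, seeded overnight, test compound in serial dilution, 37 °C, 48 h). Viability was read by MTT absorbance. CC50 was the concentration that reduced absorbance of mock-infected cells by 50%.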

LTR-IV G4 [8] = experiment: SPR analysis; parameters: species or system HIV-1; conditions: read-out: KD LTR-IV G4 (SPR); 25 °C, HEPES-KCl buffer, 1:1 binding model
Procedure, shortened: (§5)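 5′-biotinylated oligonucleotides folded (95 °C for 5 min, cooled to room temperature), diluted to 30 nM and captured on a streptavidin chip to about 500 RU, with an empty reference cell. Running buffer was 0.01 M HEPES pH 7.4, 0.2 M KCl, 3 mM EDTA. Test compound run at 25–200 nM, 30 μL/min, with 280 s contact and 360 s dissociation. Surface regenerated with 10 mM glycine pH 2.0. Sensorgrams buffer-corrected and fitted to a 1:1 model. At least two independent runs, χ2 below 0.2.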

hTel G4 [9] = experiment: ESI-MS competition assay; type: binding, human; conditions: 2-fold molar excess of compound
Procedure, shortened: as §4

hTel G4 [10] = experiment: Circular dichroism; type: binding, human; conditions: 4:1 c-exNDI:DNA ratio, label-free oligonucleotide
Procedure, shortened: as §3

LTR-III G4 [11] = experiment: SPR analysis; parameters: species or system HIV-1; conditions: read-out: KD LTR-III G4 (SPR); 25 °C, HEPES-KCl buffer, 1:1 binding model
Procedure, shortened: as §5

c-myc G4 = experiment: ESI-MS competition assay; type: binding; conditions: 2-fold molar excess of compound
Procedure, shortened: as §4

LTR-IV G4 [12] = experiment: FRET melting assay; type: binding, HIV-1; conditions: for stabilization (ΔTm, FRET) at 4-fold c-exNDI:DNA molar ratio: 25 °C is the maximum increase measurable, data not shown; for difference in stabilization of LTR-IV G4s vs hTel G4: FRET, equimolar amounts
Procedure, shortened: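 Oligonucleotide labelled with FAM at the 5′ end and TAMRA at the 3′ end, 0.25 μM, folded in lithium cacodylate buffer with 100 mM potassium, plus equimolar test compound. After equilibration at 4 °C, FAM emission was followed from 30 to 95 °C at 1 °C/min. Profiles were normalized, and Tm was the temperature at 0.5 normalized fluorescence.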

[13] = tested on: LTR-III, LTR-IV, and hTel templates; experiment: Taq polymerase stop assay; type: biochemical; conditions: 2 at 3.1–25.0 nM, K+ 100 mM
Procedure, shortened: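 A 5′-end-labelled primer was annealed to each template in lithium cacodylate buffer, with or without 100 mM KCl, by heating to 95 °C for 5 min and cooling gradually to room temperature so the templates folded into G4. A template unable to form G4 served as a control. Taq extension was run with or without test compound, and polymerase stop regions were read from the products.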

wt LTR promoter = experiment: Luciferase reporter assay in 293T cells; type: cell-based, HIV-1; conditions: increasing amounts of 2, 24 h
Procedure, shortened: as §2

c-kit2 G4 = experiment: ESI-MS competition assay; type: binding; conditions: 2-fold molar excess of compound
Procedure, shortened: as §4

HIV-1 BaL strain = experiment: Antiviral assay in HIV-1 infected TZM-bl cells; type: cell-based; conditions: for SI HIV-1 strain BaL: CC50 value/IC50 value; for IC50: read-out: IC50 HIV-1 strain BaL, MOI 0.5, 48 h, LTR-luciferase signal
Procedure, shortened: as §1

hTel G4 [14] = experiment: SPR analysis; parameters: species or system human; conditions: read-out: KD hTel G4 (SPR); 25 °C, HEPES-KCl buffer, 1:1 binding model
Procedure, shortened: as §5

Compound: Cc1cn([C@H]2C[C@H](N=[N+]=[N-])[C@@H](CO)O2)c(=O)[nH]c1=O [AZT, Zidovudine]
antiviral activity as a function of time of addition (0, 1, 2 h pi) (HIV-1 NL4-3): maintaining activity from 0 to 2 h pi

Compound: CN(C)c1ccc(Nc2c3ccc(NC(=O)CCN4CCCC4)cc3nc3cc(NC(=O)CCN4CCCC4)ccc23)cc1.Cl.Cl.Cl [Compound 1, BRACO-19]
CC50 (TZM-bl cells): > 12 µM
IC50 (virus production in infected cells) (HIV-1 NL4-3 strain [1]): low μM range
average selectivity index (SI) (HIV-1 NL4-3 strain [1]): 12
SI HIV-1 strain NL4-3 (HIV-1 NL4-3 strain [2]): >3.5

Compound: CN(C)CCCn1c(=O)c2ccc3c(=O)n(CCCN(C)C)c(=O)c4c5[nH]c6ccccc6[nH]c5c(c1=O)c2c34 [Compound 2]
inhibition of mean EGFP levels (LTR promoter activity) (HIV-1 LTR promoter): up to 60%
effect on non-G4-forming mutant LTR (M4 + 5) luciferase activity [3]: no effect
stabilization of LTR-IV G4 by CD (LTR-IV G4 [4]): higher than 27 °C
binding affinity LTR-IV (LTR-IV G4 [5]; competing G4s LTR-III/LTR-IV): 25
binding affinity LTR-IV (LTR-IV G4 [5]; competing G4s LTR-IV/hTel): 52
binding affinity LTR-IV (LTR-IV G4 [5]; competing G4s LTR-IV/kit): 25
binding affinity LTR-IV (LTR-IV G4 [5]; competing G4s LTR-IV/myc): 25
stabilization of LTR-III G4 by CD (LTR-III G4 [6]): higher than 27 °C
binding affinity LTR-III (LTR-III G4 [7]; competing G4s LTR-III/LTR-IV): 71
binding affinity LTR-III (LTR-III G4 [7]; competing G4s LTR-III/kit): 33
binding affinity LTR-III (LTR-III G4 [7]; competing G4s LTR-III/myc): 39
CC50 (Cytotoxicity assay): 0.532 ± 0.0117 µM
Kd (LTR-IV G4 [8]): 0.0061 µM
binding affinity cell G4 (hTel) (hTel G4 [9]; competing G4s LTR-III/hTel): 10
binding affinity cell G4 (hTel) (hTel G4 [9]; competing G4s LTR-IV/hTel): 25
antiviral activity as a function of time of addition (0, 1, 2 h pi) (HIV-1 NL4-3): No significant difference in the activity of the compound was observed at the tested times
stabilization of hTel G4 by CD (hTel G4 [10]): 19.9 °C
Kd (LTR-III G4 [11]): 0.0032 µM
binding affinity cell G4 (myc) (c-myc G4; competing G4s LTR-III/myc): 45
binding affinity cell G4 (myc) (c-myc G4; competing G4s LTR-IV/myc): 44
stabilization (ΔTm, FRET) at 4-fold c-exNDI:DNA molar ratio (LTR-IV G4 [12]): above 25 °C
difference in stabilization of LTR-IV G4s vs hTel G4 (LTR-IV G4 [12]): ≥ 6 °C
Taq polymerase stop site [13]: intense stop site at the most 3′ G tract in each G4-forming template
SI HIV-1 strain NL4-3 (HIV-1 NL4-3 strain [2]): 40
IC50 (HIV-1 NL4-3 strain [2]): 0.0132 ± 0.0001 µM
inhibition of wt LTR luciferase activity (wt LTR promoter): up to 65%
binding affinity cell G4 (kit) (c-kit2 G4; competing G4s LTR-III/kit): 12
binding affinity cell G4 (kit) (c-kit2 G4; competing G4s LTR-IV/kit): 9
SI HIV-1 strain BaL (HIV-1 BaL strain): 14
IC50 (HIV-1 BaL strain): 0.0362 ± 0.0043 µM
Kd (hTel G4 [14]): 0.0131 µM

The next lines start with results.

Kd (LTR-IV G4 [8]): 0.0066 µM
IC50 (HIV-1 NL4-3 strain [2]): 0.0157 ± 0.0021 µM
IC50 (HIV-1 BaL strain): 0.0325 ± 0.0071 µM
Compound: CN(C)CCCn1c(=O)c2cc(Br)c3c(=O)n(CCCN(C)C)c(=O)c4c5[nH]c6ccccc6[nH]c5c(c1=O)c2c34 [Compound 3]
CC50 (Cytotoxicity assay): 0.343 ± 0.0322 µM
stabilization (ΔTm, FRET) at 4-fold c-exNDI:DNA molar ratio (LTR-IV G4 [12]): above 25 °C
difference in stabilization of LTR-IV G4s vs hTel G4 (LTR-IV G4 [12]): ≥ 6 °C
SI HIV-1 strain BaL (HIV-1 BaL strain): 11

binding affinity LTR-IV (LTR-IV G4 [5]; competing G4s LTR-III/LTR-IV): 68
binding affinity LTR-IV (LTR-IV G4 [5]; competing G4s LTR-IV/hTel): 75
binding affinity LTR-IV (LTR-IV G4 [5]; competing G4s LTR-IV/kit): 55
binding affinity LTR-IV (LTR-IV G4 [5]; competing G4s LTR-IV/myc): 71
binding affinity LTR-III (LTR-III G4 [7]; competing G4s LTR-III/LTR-IV): 80
binding affinity LTR-III (LTR-III G4 [7]; competing G4s LTR-III/kit): 54
binding affinity LTR-III (LTR-III G4 [7]; competing G4s LTR-III/myc): 51
Compound: CN(C)CCCn1c(=O)c2ccc3c(=O)n(CCCN(C)C)c(=O)c4c5[nH]c6cc([N+](=O)[O-])ccc6[nH]c5c(c1=O)c2c34 [Compound 4]
CC50 (Cytotoxicity assay): 0.188 ± 0.00408 µM
binding affinity cell G4 (hTel) (hTel G4 [9]; competing G4s LTR-III/hTel): 10
binding affinity cell G4 (hTel) (hTel G4 [9]; competing G4s LTR-IV/hTel): 18
binding affinity cell G4 (myc) (c-myc G4; competing G4s LTR-III/myc): 37
binding affinity cell G4 (myc) (c-myc G4; competing G4s LTR-IV/myc): 45
stabilization (ΔTm, FRET) at 4-fold c-exNDI:DNA molar ratio (LTR-IV G4 [12]): above 25 °C
binding affinity cell G4 (kit) (c-kit2 G4; competing G4s LTR-III/kit): 18
binding affinity cell G4 (kit) (c-kit2 G4; competing G4s LTR-IV/kit): 23

Kd (LTR-IV G4 [8]): 0.0059 µM
IC50 (HIV-1 NL4-3 strain [2]): 0.023 ± 0.0013 µM
Compound: CN(C)CCCn1c(=O)c2cc(Br)c3c(=O)n(CCCN(C)C)c(=O)c4c5[nH]c6ccc([N+](=O)[O-])cc6[nH]c5c(c1=O)c2c34 [Compound 5]
CC50 (Cytotoxicity assay): 0.439 ± 0.0107 µM
